The M2OR odorant receptor database

Columns and labels:
OR10G8 (Homo sapiens) = biological target: T1, OR10G8 (Homo sapiens) (UniProt Q8NGN5); details: stereoisomer not certain
T1 sequence (whole entry): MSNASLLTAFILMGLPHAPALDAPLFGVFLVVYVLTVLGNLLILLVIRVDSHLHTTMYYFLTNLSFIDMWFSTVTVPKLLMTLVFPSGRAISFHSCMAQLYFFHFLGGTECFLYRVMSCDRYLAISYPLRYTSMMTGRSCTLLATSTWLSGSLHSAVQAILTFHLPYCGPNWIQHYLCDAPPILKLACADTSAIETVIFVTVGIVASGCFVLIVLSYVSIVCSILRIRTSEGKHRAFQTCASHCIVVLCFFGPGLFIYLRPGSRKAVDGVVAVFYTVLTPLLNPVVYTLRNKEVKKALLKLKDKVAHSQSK
How it was run: (§1)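 Whether a receptor–molecule pair is responsive (active) rests on the original authors' judgment that its measured signal was statistically different from baseline. Pairs without that judgment are non-responsive (inactive). Sources used varied assay methods, commonly transient luciferase assays in mammalian cell lines.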

OR10J5 (Homo sapiens) = biological target: T2, OR10J5 (Homo sapiens) (UniProt Q8NHC4); details: stereoisomer not certain
T2 sequence (whole entry): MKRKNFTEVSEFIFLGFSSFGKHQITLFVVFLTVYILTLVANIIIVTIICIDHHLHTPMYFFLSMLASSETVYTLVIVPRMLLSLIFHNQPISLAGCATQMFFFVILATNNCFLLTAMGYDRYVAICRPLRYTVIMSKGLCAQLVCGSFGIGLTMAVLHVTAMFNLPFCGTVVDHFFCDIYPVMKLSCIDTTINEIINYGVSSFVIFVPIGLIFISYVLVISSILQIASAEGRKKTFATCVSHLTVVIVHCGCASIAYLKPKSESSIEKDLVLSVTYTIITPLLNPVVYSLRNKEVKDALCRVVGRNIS
How it was run: as §1
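Further: active if original authors judged signal statistically different from baseline.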

| SMILES | odorant receptor agonist call (OR10G8 (Homo sapiens)) | odorant receptor agonist call (OR10J5 (Homo sapiens)) |
| --- | --- | --- |
| CCCCCCCCC(=O)O | inactive | inactive |
| CCCCCCCCCCO | – | inactive |
| CCCC(C)=O | – | inactive |
